The results in this text go back to ChEMBL document CHEMBL1128379, “Synthesis, characterization, and antimalarial activity of the glucuronides of the hydroxylated metabolites of arteether” (J Med Chem, 1995).

A short description of data set [1]: Partition coefficient (logP). It is filed as physicochemical. To be noted: octanol/water. In short, it runs like this:
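log P estimated from C-18 HPLC retention index. Retention times taken on thermospray LC/MS, isocratic 50% (v/v) methanol in water with 0.1 M ammonium acetate at 1 mL/min, positive ion, filament on, vaporizer tip 7 °C below take-off temperature, block 184 °C.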

The next data set has as its system Plasmodium falciparum. The data set can be described thus: In vitro antimalarial activity against Plasmodium falciparum FCR3. It is filed as functional, organism-based. In short, it runs like this:
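P. falciparum FCR-3 kept in candle jars in RPMI 1640 with 10% human serum, sorbitol-synchronized for at least three cycles. Serially diluted compounds plus ring-stage parasitized cells (0.5-1% parasitemia, 5-10% hematocrit), 37 °C for 24 h, then 2 μCi [3H]hypoxanthine added and incubated 24 h more. Cells harvested, scintillation counted, drug-free parasitized controls run alongside.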

What is called logP is a log measure of how a compound divides between an organic and an aqueous phase. The IC50 is the concentration needed to halve the response being measured. A higher IC50 goes with weaker potency in that assay.

≈ marks a conversion by molar mass, not a printed value.

As for `CCO[C@H]1O[C@@H]2O[C@@]3(C)CC[C@H]4[C@H](C)[C@@H](O[C@H]5O[C@@H](C(=O)O)[C@H](O)[C@@H](O)[C@@H]5O)C[C@@H]([C@H]1C)[C@@]24OO3`, in data set [1] (read-out: logP), the logP came out at 0.61. This compound also gave a half-inhibitory concentration (IC50) in the data set with Plasmodium falciparum of 0.0893 µg/mL (≈ 0.177 µM).

For `CCO[C@H]1O[C@@H]2O[C@@]3(C)CC[C@H]4[C@H](CO[C@H]5O[C@@H](C(=O)O)[C@H](O)[C@@H](O)[C@@H]5O)CC[C@@H]([C@H]1C)[C@@]24OO3`, the log partition coefficient (logP) in data set [1] (read-out: logP) was 1.05. In the data set with Plasmodium falciparum, this compound returned an IC50 of 6 µg/mL (≈ 11.9 µM).

As for `CCO[C@H]1O[C@@H]2O[C@@]3(C)CC[C@H]4[C@H](C)[C@H](O[C@H]5O[C@@H](C(=O)O)[C@H](O)[C@@H](O)[C@@H]5O)C[C@@H]([C@H]1C)[C@@]24OO3`, in data set [1] (read-out: logP), the log partition coefficient (logP) was 0.93. Also, in the data set on Plasmodium falciparum, the IC50 was 6.56 µg/mL (≈ 13 µM).

Turning to `C[C@H]1[C@H](O[C@@H]2O[C@H](C(=O)O)C(O)[C@H](O)C2O)O[C@@H]2O[C@H]3CC[C@H]4[C@H](C)CC[C@@H]1[C@@]24OO3` (stereo partly drawn), the logP in data set [1] (read-out: logP) is 1.08. The compound further had an IC50 in the data set on Plasmodium falciparum of 6 µg/mL (≈ 13.4 µM).

As to `C[C@H]1[C@@H](O[C@@H]2O[C@H](C(=O)O)C(O)[C@H](O)C2O)O[C@@H]2O[C@H]3CC[C@H]4[C@H](C)CC[C@@H]1[C@@]24OO3` (stereo partly drawn), in data set [1] (read-out: logP), the logP was 1.8. Besides, the IC50 in the data set with Plasmodium falciparum is 0.255 µg/mL (≈ 0.571 µM).

Turning to `CCO[C@H]1O[C@@H]2O[C@@]3(C)CC[C@H]4[C@H](C)[C@@H](O)C[C@@H]([C@H]1C)[C@@]24OO3`, the logP in data set [1] (read-out: logP) was 1.93.

In the case of `CCO[C@H]1O[C@@H]2O[C@@]3(C)CC[C@H]4[C@H](CO)CC[C@@H]([C@H]1C)[C@@]24OO3`, the logP in data set [1] (read-out: logP) stood at 2.08.

For the compound `CCO[C@H]1O[C@@H]2O[C@@]3(C)CC[C@H]4[C@H](C)[C@H](O)C[C@@H]([C@H]1C)[C@@]24OO3`, in data set [1] (read-out: logP), the logP turned out to be 2.14.

With `CCO[C@H]1O[C@@H]2O[C@@]3(C)C[C@H](O)[C@H]4[C@H](C)CC[C@@H]([C@H]1C)[C@@]24OO3`, in data set [1] (read-out: logP), the lipophilicity (logP) turned out to be 2.7.

Regarding `CCO[C@H]1O[C@@H]2O[C@@]3(C)CC[C@H]4[C@H](C)CC[C@@H]([C@H]1C)[C@@]24OO3` [ARTEMOTIL], the logP in data set [1] (read-out: logP) is 3.89. In addition, it took 0.0013 µg/mL (≈ 0.00416 µM) to reach half-maximal inhibition with Plasmodium falciparum (IC50).

As to `C[C@H]1[C@@H](O)O[C@@H]2O[C@@]3(C)CC[C@H]4[C@H](C)CC[C@@H]1[C@@]24OO3` [ARTENIMOL], in data set [1], the logP is 2.45. This compound also gave an IC50 with Plasmodium falciparum of 0.0107 µg/mL (≈ 0.0376 µM).
